One test deals with U-87 MG. Put plainly: Antiproliferative activity against human U87 cells after 72 hrs by MTS assay. Format: functional, cell-based, U-87MG ATCC. In a few lines:
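U87 human glioblastoma cells (ATCC) kept in DMEM with 10% FCS and 1% glutamine at 37 °C, 5% CO2. Seeded at 2.5 × 10^3 cells/well, exposed after 24 h to compounds at 1 and 10 μM final for 72 h. […] added 2 h before reading absorbance at 490 nm. Percent cytotoxicity index (treated/control OD490 × 100) from three experiments.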
(Tetrazolium assays rely on reduction of a dye to a coloured formazan, in cell work by metabolically active cells.)

Another test concerns A549. Put plainly: Antiproliferative activity against human A549 cells after 72 hrs by MTS assay. Type of test: functional, cell-based. The settings on record: A549, 72 h. The essentials: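 A549 human lung cancer cells (ATCC) grown in RPMI 1640 with 10% FCS and 1% glutamine at 37 °C, 5% CO2. Cells seeded at 2.5 × 10^3 per well and cultured 24 h, then treated at 1 and 10 μM final for 72 h. […] added for 2 h, absorbance read at 490 nm. Cytotoxicity index (OD490treated/OD490control × 100) taken from three experiments.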

Non-standard residues stand in square brackets, D forms with d. Residues, ends and D or L forms follow the SMILES beside them. *: point of attachment. Dolaproine = CO[C@@H]([C@@H]1CCCN1)[C@@H](C)C(=O)O; Dil = CC[C@H](C)[C@H](NC)[C@@H](CC(=O)O)OC; X1 = C[C@@H](N*)[C@@H](O)c1ccccc1; NMeV = CN[C@H](C(=O)O)C(C)C

In general, EC50 refers to the concentration giving half of the maximal effect. Lower therefore signals greater potency. Consider `C/C(=C\Cc1cc(/C=C/c2cc(O)c3c(c2)OC(C)(C)[C@@H](O)C3)cc(O)c1O)CCC(O)C(C)(C)O` (stereo partly drawn), for which the values for the half-maximal effective concentration (EC50) with U-87 MG and in the test with A549 were 500 nM and greater than 10000 nM, respectively.
Consider `CC(C)=CCC/C(C)=C/Cc1cc(/C=C/c2cc(O)cc(Oc3ccc4c(c3)O[C@H](c3ccc(C/C=C(\C)CCC=C(C)C)c(O)c3O)[C@@H]4O)c2)cc(O)c1O`, for which the concentration giving a half-maximal response (EC50) with U-87 MG and in the test on A549 was greater than 10000 nM throughout.
For `COc1cc(/C=C/c2cc(O)c(CC=C(C)C)c(O)c2)cc(C/C=C(\C)CCC=C(C)C)c1O`, the half-maximal effective concentration (EC50) with U-87 MG is 7000 nM; with A549, greater than 10000 nM.
On the same counts, the results for `CC(C)=CCC[C@]1(C)Oc2c(O)cc(/C=C/c3cc(O)c4c(c3)OC(C)(C)C(O)C4)cc2C[C@@H]1O` (stereo partly drawn) are 450 nM and 240 nM.
Consider `CC(C)=CCC/C(C)=C/CC/C(C)=C/Cc1c(O)cc(/C=C/c2ccc(O)c(O)c2)cc1O`, for which the results for the EC50 in the test on U-87 MG and in the test on A549 were 25 nM and greater than 10000 nM, respectively.
As for `CC(C)=CCc1c(O)cc(/C=C/c2cc(O)c(O)c(C/C=C(\C)CCC(O)C(C)(C)O)c2)cc1O` (stereo not drawn), the EC50 with U-87 MG is 100 nM; with A549, greater than 10000 nM.
With `CC(C)=CCc1c(O)cc(/C=C/c2cc(O)c3c(c2)C[C@@H]2C(C)(C)[C@H](O)C[C@H](O)[C@@]2(C)O3)cc1O`, the EC50 in the test on U-87 MG was 50 nM; in the test with A549, greater than 10000 nM.
The corresponding values for `CC(C)=CCC/C(C)=C/Cc1cc(/C=C/c2cc(O)c3c(c2)OC(C)(C)[C@@H](O)C3)cc(O)c1O` are 250 nM and 730 nM.
For `CC[C@H](C)[C@@H]([C@@H](CC(=O)N1CCC[C@H]1[C@H](OC)[C@@H](C)C(=O)N[C@H](C)[C@@H](O)c1ccccc1)OC)N(C)C(=O)[C@@H](NC(=O)[C@@H](NC)C(C)C)C(C)C` (H-[NMeV]V[Dil][Dolaproine]-X1), the EC50 came to 0.2 nM in the test with U-87 MG and 0.5 nM in the test on A549.
On to `CC(C)=CCC/C(C)=C/Cc1cc(/C=C/c2cc(O)c(CC=C(C)C)c(O)c2)cc(O)c1O` [MAPPAIN], for which the results for the EC50 with U-87 MG and in the test with A549 were 5400 nM and 7000 nM, respectively.
Turning to `COc1cc(/C=C/c2cc(O)c(CC=C(C)C)c(O)c2)cc2c1O[C@]1(C)C[C@@H](O)[C@@H](O)C(C)(C)[C@H]1C2` [SCHWEINFURTHIN E], the EC50 in the test on U-87 MG stood at 200 nM; in the test with A549, 260 nM.
On the same counts, the results for `COc1cc(/C=C/c2cc(O)c(CC=C(C)C)c(O)c2)cc2c1O[C@]1(C)CC[C@@H](O)C(C)(C)[C@H]1C2` [SCHWEINFURTHIN F] are 240 nM and 1500 nM.
`CC(C)=CCc1c(O)cc(/C=C/c2cc(O)c3c(c2)C[C@@H]2C(C)(C)[C@H](O)CC[C@@]2(C)O3)cc1O` [SCHWEINFURTHIN G]: the 50% effective concentration (EC50) worked out at 45 nM in the test on U-87 MG and 800 nM in the test with A549.
As to `CC(C)=CCc1c(O)cc(/C=C/c2cc(O)c3c(c2)C[C@@H]2C(C)(C)[C@H](O)[C@H](O)C[C@@]2(C)O3)cc1O` [VEDELIANIN], the EC50 with U-87 MG is 30 nM; in the test on A549 it was 190 nM.
